An excerpt weighted towards active compounds, which were near 2% of everything screened.
Runt-SMMHC FRET – blocks binding of human RUNX1 Runt domain to CBFb-SMMHC | Cerulean-Runt/Venus-CBFb-SMMHC FRET ratio 530/480, 1 h | inhibition, % at 20 µM | hit rate 0.74% among 220,000;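 active = mean inhibition across duplicate retests at 20 µM reaching about 50%, limit read from the data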;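 also: 0% = DMSO wells and 100% = wells with excess untagged CBFb-SMMHC; inhibitors lower the FRET ratio by blocking Runt binding to CBFb-SMMHC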
Runt-CBFb FRET – blocks binding of human RUNX1 Runt domain to CBFb; Q01196+Q13951; Cerulean-Runt/Venus-CBFb FRET ratio 530/480, 1 h; inhibition, % at 20 µM; hit rate 0.46% among 220,000; AID 1496;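 active = inhibition over about 50% at 20 µM in the single-dose screen, limit read from the data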;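 also: 0% = DMSO wells and 100% = excess unlabeled CBFb competitor control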
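Assay system: Cerulean-Runt domain fusion protein, energy donor; Signal: fluorescence energy transfer, 422 nm excitation, 530/480 nm emission; Timing: 1 h compound exposure, room temperature; Control set: unlabeled CBFb; Medium: Tris buffer pH 7.5 with salts and BSA; Compound: single test concentration of 20 µM, 1% DMSO final; Probe or stimulus: Venus-CBFb 100 nM.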
RanGTP-Impb inh – disruptors of Ran-importin-beta complex formation – biochemical, FRET, CFP-Ran, YFP-importin-beta, homogeneous, primary screen; hit rate 1.1% among 300,000; cell-free CFP-Ran/YFP-importin-beta FRET ratio; AID 2216; inhibition, % (test concentration not listed);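 active = more than half of the replicate wells show a fall in the fluorescence ratio signal beyond about 16%, limit read from the data, passing the limit was not always enough; inconclusive = exactly half of the replicate wells pass the set limit; inactive = fewer than half of replicates pass the limit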;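 also: 0% = DMSO wells and 100% = Ran loaded with GDP instead of GTP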
MEX-5 binding – C. elegans MEX-5 TCR-2 RNA binding activity; Q9XUB2; MEX-5/FITC-TCR2 RNA binding, fluorescence polarization; active compounds read low; activity score (negative = inhibition of binding), % at 10 µM; hit rate 0.38% among 300,000;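 active = inhibition past about -25% in most replicates, and total fluorescence under double the plate's negative control median, limit read from the data; inconclusive = replicates evenly split on the limit, or fluorescence at least double controls; inactive = too little inhibition in most replicates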;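 also: 0% = DMSO and -100% = 5 µM competing unlabeled TCR2 RNA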
Target sequence (Q9XUB2 whole entry, looked up): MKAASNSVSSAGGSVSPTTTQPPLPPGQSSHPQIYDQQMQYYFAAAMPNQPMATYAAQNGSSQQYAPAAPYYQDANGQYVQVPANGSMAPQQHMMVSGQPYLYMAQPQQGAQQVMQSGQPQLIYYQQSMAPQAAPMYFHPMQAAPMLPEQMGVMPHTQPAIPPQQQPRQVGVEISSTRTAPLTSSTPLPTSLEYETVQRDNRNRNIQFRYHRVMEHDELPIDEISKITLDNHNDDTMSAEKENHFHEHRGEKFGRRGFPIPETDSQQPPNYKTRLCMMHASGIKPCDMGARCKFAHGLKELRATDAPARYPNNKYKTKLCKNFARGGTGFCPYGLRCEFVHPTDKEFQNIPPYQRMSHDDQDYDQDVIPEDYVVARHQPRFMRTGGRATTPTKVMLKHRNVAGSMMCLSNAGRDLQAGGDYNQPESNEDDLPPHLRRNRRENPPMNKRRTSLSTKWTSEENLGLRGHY
PKD1 kinase inh – blocks activity of human protein kinase D1; Q15139; PKD1 kinase fluorescence polarization assay; inhibition, % (no concentration beside the values); hit rate 0.056% among 200,000
EBV gp42 block – blocks Epstein-Barr virus glycoprotein 42 binding. AID 1085. hit rate 0.42% among 220,000. Q1HVG2. Fluorescence polarization binding assay, mP read-out. inhibition, % (tested at 21.74 µM)
* = called active by the depositor; ? = inconclusive; · = no result given. Rule as the data show it, unless noted: active = inhibition above about 50%; inactive = the rest.

SMILES	Runt-SMMHC FRET	Runt-CBFb FRET	RanGTP-Impb inh	MEX-5 binding	PKD1 kinase inh	EBV gp42 block
Cc1nn(C)c(N)c1[N+](=O)[O-]	-8	0	-3	-1	·	-14
CCOC(=O)/C(C#N)=C1\Nc2ccccc2N=C1N(CC(C)C)CC(C)C	-19	28	30*	-5	8	-17
Cc1csc2c(=O)sc(NC(=O)c3cccs3)nc12	87*	40	0	-2	·	-7
Nc1c(C(=O)NCc2ccco2)c2nc3ccccc3nc2n1CCc1ccccc1F	·	30	50*	3	-1	-10
Cc1ccc(C(=O)NCCCn2ccnc2)cc1C	·	·	-2	1	·	·
COc1ccccc1CN1CC(C(=O)N2CCC(OC)CC2)CCC1=O (stereo not drawn)	·	·	-2	-1	·	·
CN(C)Cc1cc(O)c(CN(C)C)cc1O	69*	4	1	-35*	·	-14
c1ccc(CSc2nnc(Cc3ccccn3)o2)cc1	1	-1	22*	1	0	-9
Cc1nc2c(C)cccn2c(=O)c1NC(=O)c1cccs1	·	·	4	-1	·	·
CCc1cc2c(-c3ccccc3)cc(=O)oc2cc1OC(C)C(=O)O (stereo not drawn)	·	·	9	0	·	·
CCc1cc2c(CN3CCN(C)CC3)cc(=O)oc2cc1O	57*	18	114*	-3	-5	-9
CN(CC(=O)Nc1cccc(F)c1)C(=O)/C=C/c1ccc2ccccc2n1	·	·	10	-3	·	·
CCCCCCc1cc2cc(C(=O)OCC)c(=O)oc2cc1O	84*	10	190*	-1	·	2
COc1ccc(OC)c(N2C(=O)CC(Cc3ccc(Cl)cc3)C2=O)c1 (stereo not drawn)	0	-2	-3	-1	6	4
COC(=O)c1ccc(NC(=O)CCN2C(=O)CSC2=O)cc1	-16	0	0	0	4	2
O=C(NCCCCc1ccccc1)C1CCCC1	·	·	-1	0	·	·
CN(Cc1ccccc1)C(=S)Nc1ccc(OC(F)F)cc1	0	0	-1	0	-11	-12
COC(=O)C1CC(=O)N(c2ccc(C)cc2)C1 (stereo not drawn)	2	1	1	1	-15	-13
CC(=O)c1c(N2CCN(Cc3ccccc3)CC2)nc(=S)n(-c2ccccc2)c1C	98*	46	85*	-10	-2	0
Cc1cc(Cl)cc2c(N=Nc3ccccc3C(=O)O)c(O)[nH]c12	·	·	-2	-1	·	·
Cc1cc(-n2c(=O)c(C#N)cc3c(=O)n4cccc(C)c4nc32)no1	60*	18	184*	-3	-2	-3
Cc1ccc2oc(=O)c(/C=C(\O)c3cccs3)nc2c1	-18	8	-3	-45*	·	-79
COc1ccc(/C=N/NC(=O)C2(C)NC(C)(C)Cc3ccccc32)cc1 (stereo not drawn)	-11	-2	-1	0	-3	-11
Cc1ccccc1C(=O)N=c1c(C#N)cc2c(=O)n3cccc(C)c3nc2n1Cc1ccco1	58*	124*	110*	0	-5	-98
CC(C)NC(=O)COc1coc(CN2CCN(C(=O)c3ccco3)CC2)cc1=O	·	·	2	-2	·	·
SMILES	Runt-SMMHC FRET	Runt-CBFb FRET	RanGTP-Impb inh	MEX-5 binding	PKD1 kinase inh	EBV gp42 block
CN1CCc2c(sc(NC(=O)C3COc4ccccc4O3)c2C(N)=O)C1 (stereo not drawn)	·	·	182*	1	·	·
Cc1nc2sc3c(c2c(=O)[nH]1)CCC3	-8	-1	0	2	0	-8
COc1ccc(CCN(Cc2nc3ccccc3c(=O)[nH]2)C(=O)c2ccco2)cc1OC	-1	2	1	0	-2	98*
O=C1c2ccccc2C(=O)C1c1ccnc2ccccc12	-82	-21	-5	-6	-5	-17
O=c1c2ccccc2c(C=Nc2cccc(O)c2)c(O)n1-c1ccc2c(c1)OCO2	-23	-11	?	-4	3	51*
Cc1nn(-c2ccccc2)c2c1C(c1ccc(O)c(O)c1)N1C(=N2)C(Nc2ccccc2)=Nc2ccccc21 (stereo not drawn)	-193	-148	-23	-1	11	85*
Cc1c(OCC(=O)N2CCC(C(=O)O)CC2)ccc2c1oc(=O)c1ccccc12	·	·	-6	-1	·	·
Cc1onc(-c2c(Cl)cccc2Cl)c1C(=O)Nc1ccc(C(N)=O)cc1	·	·	-1	1	·	·
COc1ccc(CCNC(=O)CSc2nnc3ccc(-c4cccnc4)nn23)cc1	1	0	0	2	-5	9
O=C(O)c1ccc(N/N=C/c2ccncc2)cc1	·	·	4	0	·	·
CCN(C(=O)COC(=O)CSc1ccccc1)c1c(N)n(Cc2ccccc2)c(=O)[nH]c1=O	·	·	0	3	·	·
CC/C(O)=C1\C(=O)CCCC1=NCc1nc2ccccc2[nH]1	-3	0	-5	-2	-4	7
CCOCCCN(C)C1CCN(C(=O)c2oc3ccccc3c2NC(=O)c2ccc(F)cc2)CC1	·	·	7	-2	·	·
NC(=O)c1sc(=S)n2c1[nH]c(=O)c1sccc12	-138	-21	5	-1	-3	3
CC1(CCl)N([O-])C2=C(CCCC2)[N+]1=O (stereo not drawn)	2	3	3	-36*	·	-30
CC1=NN(C(N)=S)C(=O)C1N=Nc1ccc(S(N)(=O)=O)cc1 (stereo not drawn)	·	·	-3	-69*	·	·
COC(=O)c1ccc(C(=O)OC)c(NC(=S)N2CCCC2)c1	·	·	11	0	·	·
N#CC1=C(N)Oc2cc(O)c(Cl)cc2C1c1ccccc1F (stereo not drawn)	·	·	131*	-46*	·	·
Cc1cccn2c(=O)c3cc(C#N)c(=N)n(CCN4CCOCC4)c3nc12	94*	76*	87*	-1	6	-20
NC(=O)c1sc2nc(-c3cccs3)ccc2c1N	·	·	?	-2	·	·
CCS(=O)(=O)c1ccc2oc(=O)c(/C=C(\O)c3ccc(Cl)cc3)nc2c1	2	12	1	-8	1	-23
N#Cc1cc(C(=O)c2ccccc2O)cn(-c2nccs2)c1=O	-117	-175	-33	?	-6	51*
Cc1ccc(-c2cn3nc(-c4ccccc4)c(-c4ccccc4)nc3n2)cc1	81	2	90*	?	·	126*
COc1ccc(CC(=O)NC2CC(C)(C)NC(C)(C)C2)cc1OC	·	·	-1	0	·	·
Cc1ccc(-c2nnc(Nc3ccc(CC(N)=O)cc3)c3ccccc23)cc1S(N)(=O)=O	·	·	4	-32*	·	·
Cc1ccc(S(=O)(=O)c2c(N)n(CCN3CCOCC3)c3nc4ccccc4nc23)cc1C	0	10	0	-1	8	16
O=C(CCl)c1cc2c3c(c1)CC(=O)N3CCC2	·	·	-4	-1	·	·
